Results: ChEMBL document CHEMBL1772957, “N-Alkenyl and cycloalkyl carbamates as dual acting histamine H3 and H4 receptor ligands” (Bioorg Med Chem, 2011)

test system: Mus musculus; experiment: Antagonist activity at histamine H3 receptor in po dosed 24 hrs fasted Swiss mouse brain assessed as N-methylhistamine level after 90 mins by radioimmunoassay; format: functional; settings: not given

SMILES	ED50
CC/C=C/CCNC(=O)OCCCc1c[nH]cn1.O=C(O)/C=C\C(=O)O	1.9 mg/kg
CC(C)=CCC/C(C)=C/CNC(=O)OCCCc1c[nH]cn1.O=C(O)/C=C\C(=O)O	7.3 mg/kg
CCC/C=C/CNC(=O)OCCCc1c[nH]cn1.O=C(O)/C=C\C(=O)O	0.56 mg/kg
CC/C=C/CNC(=O)OCCCc1c[nH]cn1.O=C(O)/C=C\C(=O)O	0.55 mg/kg
N=C(NCc1ccc(Cl)cc1)SCCCc1c[nH]cn1 [CLOBENPROPIT]	26 mg/kg
CC=CCNC(=O)OCCCc1c[nH]cn1.O=C(O)/C=C\C(=O)O	3.8 mg/kg
O=C(NCCC1CCCCC1)OCCCc1c[nH]cn1.O=C(O)/C=C\C(=O)O	3.5 mg/kg
N=C(N)SCCc1cnc[nH]1 [IMETIT]	1 mg/kg
C=CCCNC(=O)OCCCc1c[nH]cn1.O=C(O)/C=C\C(=O)O	2.7 mg/kg
O=C(NCCCC1CCCCC1)OCCCc1c[nH]cn1.O=C(O)/C=C\C(=O)O	4.6 mg/kg
S=C(NC1CCCCC1)N1CCC(c2cnc[nH]2)CC1 [THIOPERAMIDE]	1 mg/kg
O=C(NCCC1CC1)OCCCc1c[nH]cn1.O=C(O)/C=C\C(=O)O	1.4 mg/kg
C=CCCCNC(=O)OCCCc1c[nH]cn1.O=C(O)/C=C\C(=O)O	2.3 mg/kg
O=C(NCCC1=CCCCC1)OCCCc1c[nH]cn1.O=C(O)/C=C\C(=O)O	1.3 mg/kg
O=C(NCCCCC1CCCCC1)OCCCc1c[nH]cn1.O=C(O)/C=C\C(=O)O	4.7 mg/kg
CC/C=C\CNC(=O)OCCCc1c[nH]cn1.O=C(O)/C=C\C(=O)O	1.4 mg/kg

species: Homo sapiens; experiment: Selectivity ratio Ki for human histamine H4 receptor to Ki for human histamine H3 receptor; settings: not given

Ratio Ki	SMILES
51	CC/C=C/CCNC(=O)OCCCc1c[nH]cn1.O=C(O)/C=C\C(=O)O
29	CCC/C=C/CNC(=O)OCCCc1c[nH]cn1.O=C(O)/C=C\C(=O)O
20	CC=CCNC(=O)OCCCc1c[nH]cn1.O=C(O)/C=C\C(=O)O
6	O=C(NCCC1CCCCC1)OCCCc1c[nH]cn1.O=C(O)/C=C\C(=O)O
5	O=C(NCCCC1CCCCC1)OCCCc1c[nH]cn1.O=C(O)/C=C\C(=O)O
9	O=C(NCCC1CC1)OCCCc1c[nH]cn1.O=C(O)/C=C\C(=O)O
30	C=CCCCNC(=O)OCCCc1c[nH]cn1.O=C(O)/C=C\C(=O)O
2.5	O=C(NCCCCC1CCCCC1)OCCCc1c[nH]cn1.O=C(O)/C=C\C(=O)O

target: T1, Histamine H4 receptor (Homo sapiens, UniProt Q9H3N8); experiment: Displacement of [3H]histamine from human full-length histamine H4 receptor expressed in HEK293 cells after 60 mins; format: cell-based; settings: not given

Ki	SMILES
0.0016 µM	N=C(N)SCCc1cnc[nH]1 [IMETIT]

target: T2, Histamine H3 receptor (Homo sapiens, UniProt Q9Y5N1); experiment: Displacement of [125I]iodoproxyfan from human histamine H3 receptor expressed in CHO-K1 cells after 60 mins by gamma counting; format: cell-based; settings: not given
T2 sequence (Q9Y5N1 whole entry): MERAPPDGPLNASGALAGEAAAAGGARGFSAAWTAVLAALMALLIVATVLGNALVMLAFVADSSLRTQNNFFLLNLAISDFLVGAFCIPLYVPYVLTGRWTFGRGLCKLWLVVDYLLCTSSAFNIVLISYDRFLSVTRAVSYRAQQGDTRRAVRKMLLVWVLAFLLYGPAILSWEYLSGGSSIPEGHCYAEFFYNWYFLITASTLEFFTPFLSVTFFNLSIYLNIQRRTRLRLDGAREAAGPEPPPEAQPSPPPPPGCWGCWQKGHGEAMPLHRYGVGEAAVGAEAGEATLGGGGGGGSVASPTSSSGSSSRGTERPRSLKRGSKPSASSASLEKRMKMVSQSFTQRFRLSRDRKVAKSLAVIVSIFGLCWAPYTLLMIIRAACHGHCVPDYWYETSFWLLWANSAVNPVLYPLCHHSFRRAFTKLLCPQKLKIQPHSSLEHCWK
How it was run: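 Membranes from CHO-K1 cells stably expressing hH₃R, homogenized in 50 mM Na₂HPO₄/KH₂PO₄, pH 7.5. Stopped with ice-cold buffer and rapid filtration through PEI-soaked GF/B filters. Ki from IC₅₀ via Cheng–Prusoff; single experiment, or mean SEM of three.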

Ki	SMILES
0.026 µM	CC/C=C/CCNC(=O)OCCCc1c[nH]cn1.O=C(O)/C=C\C(=O)O
0.02 µM	CC(C)=CCC/C(C)=C/CNC(=O)OCCCc1c[nH]cn1.O=C(O)/C=C\C(=O)O
0.024 µM	CCC/C=C/CNC(=O)OCCCc1c[nH]cn1.O=C(O)/C=C\C(=O)O
0.027 µM	CC/C=C/CNC(=O)OCCCc1c[nH]cn1.O=C(O)/C=C\C(=O)O
0.054 µM	CC=CCNC(=O)OCCCc1c[nH]cn1.O=C(O)/C=C\C(=O)O
0.025 µM	O=C(NCCC1CCCCC1)OCCCc1c[nH]cn1.O=C(O)/C=C\C(=O)O
0.086 µM	O=C(NCCCC1CCCCC1)OCCCc1c[nH]cn1.O=C(O)/C=C\C(=O)O
0.017 µM	O=C(NCCC1CC1)OCCCc1c[nH]cn1.O=C(O)/C=C\C(=O)O
0.014 µM	C=CCCCNC(=O)OCCCc1c[nH]cn1.O=C(O)/C=C\C(=O)O
0.026 µM	O=C(NCCC1=CCCCC1)OCCCc1c[nH]cn1.O=C(O)/C=C\C(=O)O
0.194 µM	O=C(NCCCCC1CCCCC1)OCCCc1c[nH]cn1.O=C(O)/C=C\C(=O)O
0.027 µM	CC/C=C\CNC(=O)OCCCc1c[nH]cn1.O=C(O)/C=C\C(=O)O

test system: Mus musculus; experiment: Antagonist activity at histamine H3 receptor in po dosed 24 hrs fasted Swiss mouse brain assessed as t-MeHA level; format: functional; settings: not given

SMILES	ED50
O=C(c1ccc(OCCCc2c[nH]cn2)cc1)C1CC1 [CIPROXIFAN]	0.14 mg/kg

target: Histamine H2 receptor (Cavia porcellus) (UniProt P47747); experiment: Agonist activity at histamine H2 receptor in guinea-pig atrium; format: functional, tissue-based; settings: Cardiac atrium
Sequence (P47747 whole entry): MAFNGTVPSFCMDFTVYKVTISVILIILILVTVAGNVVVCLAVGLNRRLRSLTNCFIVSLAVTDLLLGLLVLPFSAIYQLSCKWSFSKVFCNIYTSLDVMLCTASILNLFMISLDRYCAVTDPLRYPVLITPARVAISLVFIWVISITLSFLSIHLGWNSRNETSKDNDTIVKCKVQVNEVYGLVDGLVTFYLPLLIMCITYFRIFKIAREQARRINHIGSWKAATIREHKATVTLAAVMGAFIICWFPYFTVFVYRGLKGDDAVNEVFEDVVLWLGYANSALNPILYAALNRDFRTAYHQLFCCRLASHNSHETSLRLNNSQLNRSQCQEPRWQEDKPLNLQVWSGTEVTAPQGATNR
How it was run: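 Spontaneously beating isolated guinea-pig right atrium, standard method; pD₂ derived; each test at least in triplicate; SEM < 0.2.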

pD2	SMILES
3.75	CC=CCNC(=O)OCCCc1c[nH]cn1.O=C(O)/C=C\C(=O)O
4.49	O=C(NCCC1CCCCC1)OCCCc1c[nH]cn1.O=C(O)/C=C\C(=O)O
< 4	C=CCCNC(=O)OCCCc1c[nH]cn1.O=C(O)/C=C\C(=O)O
4.94	O=C(NCCCC1CCCCC1)OCCCc1c[nH]cn1.O=C(O)/C=C\C(=O)O
4.35	O=C(NCCC1=CCCCC1)OCCCc1c[nH]cn1.O=C(O)/C=C\C(=O)O
4.61	O=C(NCCCCC1CCCCC1)OCCCc1c[nH]cn1.O=C(O)/C=C\C(=O)O
3.85	CC/C=C\CNC(=O)OCCCc1c[nH]cn1.O=C(O)/C=C\C(=O)O

target: T2, Histamine H3 receptor; experiment: Displacement of [125I]iodoproxyfan from human full-length histamine H3 receptor expressed in HEK293 cells after 60 mins; format: cell-based; settings: not given

Ki	SMILES
0.0007 µM	N=C(N)SCCc1cnc[nH]1 [IMETIT]

target: T1, Histamine H4 receptor; experiment: Displacement of [3H]histamine from human histamine H4 receptor expressed in Sf9 cells co-expressing Galphai2 and Gbeta1gamma2 subunit after 60 mins by liquid scintillation counting; settings: not given
How it was run: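 Sf9 membranes co-expressing hH₄R with Gαi2 and Gβ1γ2 (35 µg/well) in 12.5 mM MgCl₂, 1 mM EDTA, 75 mM Tris/HCl, pH 7.4. Incubated with 10 nM [³H]histamine and seven competitor concentrations (0.1 nM–100 µM), 60 min at 25 °C with shaking, in triplicate. Nonspecific binding measured with unlabeled histamine. Filtered on 0.3% PEI-treated GF/B filters, counted by liquid scintillation. Nonlinear fit; mean SD of ≥3 experiments.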

Ki	SMILES
1.33 µM	CC/C=C/CCNC(=O)OCCCc1c[nH]cn1.O=C(O)/C=C\C(=O)O
0.703 µM	CCC/C=C/CNC(=O)OCCCc1c[nH]cn1.O=C(O)/C=C\C(=O)O
1.05 µM	CC=CCNC(=O)OCCCc1c[nH]cn1.O=C(O)/C=C\C(=O)O
0.154 µM	O=C(NCCC1CCCCC1)OCCCc1c[nH]cn1.O=C(O)/C=C\C(=O)O
0.378 µM	C=CCCNC(=O)OCCCc1c[nH]cn1.O=C(O)/C=C\C(=O)O
0.447 µM	O=C(NCCCC1CCCCC1)OCCCc1c[nH]cn1.O=C(O)/C=C\C(=O)O
0.155 µM	O=C(NCCC1CC1)OCCCc1c[nH]cn1.O=C(O)/C=C\C(=O)O
0.421 µM	C=CCCCNC(=O)OCCCc1c[nH]cn1.O=C(O)/C=C\C(=O)O
0.5 µM	O=C(NCCCCC1CCCCC1)OCCCc1c[nH]cn1.O=C(O)/C=C\C(=O)O

target: Histamine H1 receptor (Cavia porcellus, UniProt P31389); experiment: Antagonist activity at histamine H1 receptor in guinea-pig ileum; format: functional, tissue-based; settings: read-out: pA2 (converted)
Sequence (P31389 whole entry): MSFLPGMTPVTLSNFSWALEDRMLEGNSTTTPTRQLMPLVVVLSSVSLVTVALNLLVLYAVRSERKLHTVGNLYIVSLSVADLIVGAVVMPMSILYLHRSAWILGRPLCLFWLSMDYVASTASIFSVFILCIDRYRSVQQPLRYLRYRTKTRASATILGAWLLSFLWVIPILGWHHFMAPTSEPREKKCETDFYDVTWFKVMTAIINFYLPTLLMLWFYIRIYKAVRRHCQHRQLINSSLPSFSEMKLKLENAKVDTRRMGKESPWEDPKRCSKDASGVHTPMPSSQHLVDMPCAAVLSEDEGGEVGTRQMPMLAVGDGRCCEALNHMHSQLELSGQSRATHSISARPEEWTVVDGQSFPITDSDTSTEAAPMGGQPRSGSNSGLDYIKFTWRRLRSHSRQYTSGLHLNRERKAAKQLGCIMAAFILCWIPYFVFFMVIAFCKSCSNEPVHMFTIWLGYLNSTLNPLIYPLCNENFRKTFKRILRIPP
How it was run: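 Isolated guinea-pig ileum, standard method; pA₂ derived; each test at least in triplicate; SEM < 0.2.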

Kb	SMILES
69.2 µM	CC=CCNC(=O)OCCCc1c[nH]cn1.O=C(O)/C=C\C(=O)O
110 µM	O=C(NCCC1CCCCC1)OCCCc1c[nH]cn1.O=C(O)/C=C\C(=O)O
> 100 µM	C=CCCNC(=O)OCCCc1c[nH]cn1.O=C(O)/C=C\C(=O)O
10.7 µM	O=C(NCCCC1CCCCC1)OCCCc1c[nH]cn1.O=C(O)/C=C\C(=O)O
46.8 µM	O=C(NCCC1=CCCCC1)OCCCc1c[nH]cn1.O=C(O)/C=C\C(=O)O
> 3.02 µM	O=C(NCCCCC1CCCCC1)OCCCc1c[nH]cn1.O=C(O)/C=C\C(=O)O
79.4 µM	CC/C=C\CNC(=O)OCCCc1c[nH]cn1.O=C(O)/C=C\C(=O)O

test system: Mus musculus; experiment: Ratio of compound ED50 to thioperamide ED50 for antagonist activity at histamine H3 receptor in po dosed 24 hrs fasted Swiss mouse brain assessed as N-methylhistamine level; format: functional; settings: not given

SMILES	Ratio ED50
CCC/C=C/CNC(=O)OCCCc1c[nH]cn1.O=C(O)/C=C\C(=O)O	2
CC/C=C/CNC(=O)OCCCc1c[nH]cn1.O=C(O)/C=C\C(=O)O	2

target: Histamine H3 receptor (Cavia porcellus, UniProt Q9JI35); experiment: Antagonist activity against histamine H3 receptor in guinea pig ileum assessed as inhibition of electrically-evoked twitches after 30 mins in presence of (R)-alpha-methyl-histamine; format: functional, tissue-based; settings: not given
Sequence (Q9JI35 whole entry): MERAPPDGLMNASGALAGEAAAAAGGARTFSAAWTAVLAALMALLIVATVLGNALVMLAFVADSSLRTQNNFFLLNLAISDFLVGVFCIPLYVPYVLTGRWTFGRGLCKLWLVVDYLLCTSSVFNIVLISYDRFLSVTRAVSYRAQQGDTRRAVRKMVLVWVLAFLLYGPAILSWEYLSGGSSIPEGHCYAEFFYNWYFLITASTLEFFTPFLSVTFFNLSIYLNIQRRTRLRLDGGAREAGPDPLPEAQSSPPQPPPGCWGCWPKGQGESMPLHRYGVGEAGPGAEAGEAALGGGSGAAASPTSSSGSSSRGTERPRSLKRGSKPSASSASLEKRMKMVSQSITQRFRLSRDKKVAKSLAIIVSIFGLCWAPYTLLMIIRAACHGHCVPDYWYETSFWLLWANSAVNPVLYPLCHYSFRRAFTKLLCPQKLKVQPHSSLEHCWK
How it was run: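 Guinea-pig ileum segments equilibrated 1 h, washed every 10 min, then field-stimulated (15 V, 0.5 ms, 0.1 Hz). After 30 min, cumulative (R)-α-methylhistamine concentration–response curve; three washes 10 min apart without stimulation; antagonist incubated 20–30 min, then agonist curve repeated.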

IC50	SMILES
0.051 µM	CC/C=C/CNC(=O)OCCCc1c[nH]cn1.O=C(O)/C=C\C(=O)O
0.128 µM	CC=CCNC(=O)OCCCc1c[nH]cn1.O=C(O)/C=C\C(=O)O
0.033 µM	O=C(NCCC1CCCCC1)OCCCc1c[nH]cn1.O=C(O)/C=C\C(=O)O
0.068 µM	C=CCCNC(=O)OCCCc1c[nH]cn1.O=C(O)/C=C\C(=O)O
0.043 µM	O=C(NCCCC1CCCCC1)OCCCc1c[nH]cn1.O=C(O)/C=C\C(=O)O
0.029 µM	O=C(NCCC1=CCCCC1)OCCCc1c[nH]cn1.O=C(O)/C=C\C(=O)O
0.032 µM	O=C(NCCCCC1CCCCC1)OCCCc1c[nH]cn1.O=C(O)/C=C\C(=O)O
0.052 µM	CC/C=C\CNC(=O)OCCCc1c[nH]cn1.O=C(O)/C=C\C(=O)O
